How the values were obtained:
[1] = biological target: Adrenergic receptor alpha; assay: Inhibitory activity by measuring its ability to displace [3H]clonidine from alpha-adrenergic receptor in rat brain; format: tissue-based
[2] = biological target: Serotonin 2 (5-HT2) receptor (Rattus norvegicus); assay: Inhibitory activity by measuring its ability to displace [3H]ketanserin from serotonin receptor in rat brain
[3] = biological target: Adrenergic receptor alpha; assay: Inhibitory activity by measuring its ability to displace [3H]WB-4101 from alpha-adrenergic receptor in rat brain; format: tissue-based
[4] = biological target: Adrenergic receptor beta (Rattus norvegicus, UniProt P18090+P10608+P26255); assay: Inhibitory activity by measuring its ability to displace [125I]pindolol from beta-adrenergic receptor in rat brain; format: tissue-based
[5] = biological target: GABA-A receptor; anion channel; assay: Inhibitory activity at GABA A receptor, measured by the ability to displace [35S]TBPS from GABA A receptor in rat brain; format: tissue-based
[6] = biological target: Translocator protein (Rattus norvegicus, UniProt P16257); assay: Binding affinity against mitochondrial DBI complex (peripheral benzodiazepine receptor) using primary cultures of glial cells
Summary of the method: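 Glia from cerebella of 8-day-old Sprague–Dawley rat pups, trypsin-dissociated and grown 14 days (~95% astroglia). Cells lysed in 50 mM Hepes pH 7.4, 4 μg protein per tube. Incubated with [3H]4'-chlorodiazepam and competitor for 90 min at 4 °C, then filtered. Nonspecific binding defined with 10 μM 4'-chlorodiazepam. Triplicate competition curves; IC50 by nonlinear regression, converted to Ki (Bylund–Yamamura).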

[7] = Tested for inhibitory activity by measuring its ability to displace [3H]AMPA from glutamate (non-NMDA) receptor in rat brain; format: tissue-based
[8] = Inhibitory activity at GABA B receptor, measured by the ability to displace [3H]baclofen from GABA B receptor in rat brain; format: tissue-based
[9] = system: Rattus norvegicus; assay: Tested for antineophobic activity using the elevated plus maze test administered at 40 umol/kg perorally in rats; format: functional
[10] = biological target: GABA-A receptor; anion channel; assay: Inhibitory activity at GABA A receptor, measured by the ability to displace [3H]flumazenil from GABA A receptor in rat brain; format: tissue-based
[11] = biological target: Sigma receptor (Rattus norvegicus); assay: Tested for inhibitory activity by measuring its ability to displace [3H]3-PPP from sigma receptor in rat brain
[12] = biological target: Glutamate NMDA receptor; assay: Inhibitory activity by measuring its ability to displace [3H]-MK-801 from glutamate(NMDA) receptor in rat brain; format: tissue-based
[13] = biological target: GABA-A receptor; anion channel; assay: Inhibitory activity at GABA A receptor, measured by the ability to displace [3H]zolpidem from GABA A receptor in rat brain; format: tissue-based
[14] = biological target: Opioid receptor (Rattus norvegicus, UniProt P33533+P34975+P33535); assay: Inhibition of [3H]naxolone binding to opiate receptors in rat brain; format: tissue-based
[15] = Inhibitory activity by measuring its ability to displace [3H]spiperone from dopamine or serotonin 5-HT-1 receptors in rat brain; format: tissue-based
[16] = Inhibitory activity by measuring its ability to displace [3H]glycine from glycine receptor in rat brain; format: tissue-based
[17] = biological target: GABA-A receptor; anion channel; assay: Inhibitory activity at GABA A receptor, measured by the ability to displace [3H]GABA from GABA A receptor in rat brain; format: tissue-based
[18] = biological target: T1, Gastrin/cholecystokinin type B receptor (Rattus norvegicus, UniProt P30553); assay: Inhibitory activity by measuring its ability to displace [3H]L-365260 from cholecystokinin receptor in rat brain; format: tissue-based
T1 sequence (P30553 whole entry): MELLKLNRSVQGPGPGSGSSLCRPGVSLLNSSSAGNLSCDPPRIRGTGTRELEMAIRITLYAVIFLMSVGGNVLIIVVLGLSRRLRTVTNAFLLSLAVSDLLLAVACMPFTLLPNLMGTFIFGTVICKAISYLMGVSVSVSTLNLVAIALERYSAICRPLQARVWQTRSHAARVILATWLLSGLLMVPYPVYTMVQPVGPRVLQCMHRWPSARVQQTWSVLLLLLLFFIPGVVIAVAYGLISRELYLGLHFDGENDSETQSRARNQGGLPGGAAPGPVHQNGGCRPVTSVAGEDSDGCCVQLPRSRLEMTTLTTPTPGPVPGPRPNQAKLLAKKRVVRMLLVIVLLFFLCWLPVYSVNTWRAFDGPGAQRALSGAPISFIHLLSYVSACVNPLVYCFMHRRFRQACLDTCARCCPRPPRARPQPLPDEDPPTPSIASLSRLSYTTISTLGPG

[19] = biological target: Cannabinoid receptor 1 (Rattus norvegicus, UniProt P20272); assay: Inhibitory activity, measured by displacement [3H]CP-55940 from cannabinoid receptor (CB1) in rat brain; format: tissue-based
[20] = system: Rattus norvegicus; assay: Tested for antineophobic activity using the elevated plus maze test administered at 59 umol/kg perorally in rats; format: functional
[21] = biological target: Adrenergic receptor alpha; assay: Displacement of [3H]clonidine from alpha-adrenergic receptor in rat brain; format: tissue-based
[22] = system: Rattus norvegicus; assay: Tested for antineophobic activity using the elevated plus maze test administered at 58 umol/kg perorally in rats; format: functional

Sequence of Cannabinoid receptor 1 (P20272 whole entry): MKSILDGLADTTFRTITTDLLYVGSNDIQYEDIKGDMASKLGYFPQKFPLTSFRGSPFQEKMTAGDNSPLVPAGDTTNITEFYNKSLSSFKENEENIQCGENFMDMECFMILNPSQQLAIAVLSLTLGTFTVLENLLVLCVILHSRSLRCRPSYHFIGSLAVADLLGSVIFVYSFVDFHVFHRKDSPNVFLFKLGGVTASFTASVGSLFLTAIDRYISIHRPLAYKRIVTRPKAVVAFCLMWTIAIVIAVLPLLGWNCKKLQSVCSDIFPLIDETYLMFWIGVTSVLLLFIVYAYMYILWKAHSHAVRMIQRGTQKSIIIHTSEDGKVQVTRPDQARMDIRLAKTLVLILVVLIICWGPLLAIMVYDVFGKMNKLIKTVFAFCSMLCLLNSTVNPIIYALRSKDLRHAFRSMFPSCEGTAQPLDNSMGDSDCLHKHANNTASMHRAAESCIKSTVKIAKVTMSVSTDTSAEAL
Sequence of Translocator protein (P16257 whole entry, looked up): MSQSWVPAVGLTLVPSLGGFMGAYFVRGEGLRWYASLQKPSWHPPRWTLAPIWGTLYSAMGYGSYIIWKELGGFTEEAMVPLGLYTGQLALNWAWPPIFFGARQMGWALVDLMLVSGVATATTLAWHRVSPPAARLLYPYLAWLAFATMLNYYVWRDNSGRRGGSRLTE

SMILES | IC50 [1] [nM] | IC50 [2] [nM] | IC50 [3] [nM] | IC50 [4] [nM] | IC50 [5] [nM] | Ki [6] [nM] | IC50 [7] [nM] | IC50 [8] [nM] | IC50 [10] [nM] | IC50 [11] [nM] | IC50 [12] [nM] | IC50 [13] [nM] | IC50 [14] [nM] | IC50 [15] [nM] | IC50 [16] [nM] | IC50 [17] [nM] | IC50 [18] [nM] | IC50 [19] [nM] | IC50 [21] [nM] | further results
CCCCCCCCCCCCCCCCCCNC(=O)Cc1c(-c2ccccc2)[nH]c2ccccc12 |  | > 1000 | > 1000 | > 1000 | > 1000 |  | > 1000 | > 1000 | > 1000 | > 1000 | > 1000 | > 1000 | > 1000 | > 1000 | > 1000 | > 1000 | > 1000 | > 1000 | > 1000 | 
CCCN(CCC)C(=O)/C=C/c1c(-c2ccc(Cl)cc2)[nH]c2ccccc12 | > 1000 | > 1000 | > 1000 | > 1000 | > 1000 | 400 | > 1000 | > 1000 | > 1000 | > 1000 | > 1000 | > 1000 | > 1000 | > 1000 | > 1000 | > 1000 | > 1000 | > 1000 |  | 
CCCN(CCC)C(=O)Cc1c2n(c3ccccc13)Cc1ccccc1-2 |  | > 1000 | > 1000 | > 1000 | > 1000 | 20 | > 1000 | > 1000 | > 1000 | > 1000 | > 1000 | > 1000 | > 1000 | > 1000 | > 1000 | > 1000 | > 1000 | > 1000 | > 1000 | 
CCCCCCNC(=O)Cc1c(-c2ccccc2)[nH]c2ccccc12 | > 1000 | > 1000 | > 1000 | > 1000 | > 1000 | 96 | > 1000 | > 1000 | > 1000 | > 1000 | > 1000 | > 1000 | > 1000 | > 1000 | > 1000 | > 1000 | > 1000 | > 1000 |  | 
CCCCCCN(CCCCCC)C(=O)Cc1c2n(c3ccccc13)Cc1ccccc1-2 |  |  | > 1000 | > 1000 | > 1000 | 7.7 | > 1000 | > 1000 | > 1000 |  | > 1000 | > 1000 |  | > 1000 | > 1000 | > 1000 | > 1000 | > 1000 | > 1000 | No. of entries [22]: 2; Time [22]: 6.4%
CCCCCCCCN(CCCCCCCC)C(=O)Cc1c(-c2ccccc2)[nH]c2ccccc12 |  |  | > 1000 | > 1000 | > 1000 | > 1000 | > 1000 | > 1000 | > 1000 |  | > 1000 | > 1000 |  | > 1000 | > 1000 | > 1000 | > 1000 | > 1000 | > 1000 | 
CCCCCCCCCCNC(=O)Cc1c(-c2ccccc2)[nH]c2ccccc12 | > 1000 | > 1000 | > 1000 | > 1000 | > 1000 | > 1000 | > 1000 | > 1000 | > 1000 | > 1000 | > 1000 | > 1000 | > 1000 | > 1000 | > 1000 | > 1000 | > 1000 | > 1000 |  | 
CCCN(CCC)C(=O)Cc1cn(Cc2ccc(Br)cc2)c2ccccc12 | > 1000 |  | > 1000 | > 1000 | > 1000 | 200 | > 1000 | > 1000 | > 1000 |  | > 1000 | > 1000 |  | > 1000 | > 1000 | > 1000 | > 1000 | > 1000 |  | No. of entries [22]: 0.6; Time [22]: 1%

Second part, led by results:

IC50 [1] [nM] | IC50 [2] [nM] | IC50 [3] [nM] | IC50 [4] [nM] | IC50 [5] [nM] | Ki [6] [nM] | IC50 [7] [nM] | IC50 [8] [nM] | IC50 [10] [nM] | IC50 [11] [nM] | IC50 [12] [nM] | IC50 [13] [nM] | IC50 [14] [nM] | IC50 [15] [nM] | IC50 [16] [nM] | IC50 [17] [nM] | IC50 [18] [nM] | IC50 [19] [nM] | IC50 [21] [nM] | SMILES | further results
> 1000 | > 1000 | > 1000 | > 1000 | > 1000 | 45 | > 1000 | > 1000 | > 1000 | > 1000 | > 1000 | > 1000 | > 1000 | > 1000 | > 1000 | > 1000 | > 1000 | > 1000 |  | CCCCN(CCCC)C(=O)Cc1c(-c2ccc(F)cc2)[nH]c2ccccc12 | No. of entries [9]: 3.6; Time [9]: 8%
 |  | > 1000 | > 1000 | > 1000 | 200 | > 1000 | > 1000 | > 1000 |  | > 1000 | > 1000 |  | > 1000 | > 1000 | > 1000 | > 1000 | > 1000 | > 1000 | CCCCCCN(CCCCCC)CCc1c(-c2ccc(F)cc2)[nH]c2ccccc12 | No. of entries [20]: 2; Time [20]: 4.1%
> 1000 | > 1000 | > 1000 | > 1000 | > 1000 | 9.7 | > 1000 | > 1000 | > 1000 | > 1000 | > 1000 | > 1000 | > 1000 | > 1000 | > 1000 | > 1000 | > 1000 | > 1000 |  | CCCCCCN(CCCCCC)C(=O)Cc1c(-c2ccccc2)[nH]c2ccccc12 | No. of entries [20]: 1.6; Time [20]: 6.2%
> 1000 | > 1000 | > 1000 | > 1000 | > 1000 | 216 | > 1000 | > 1000 | > 1000 | > 1000 | > 1000 | > 1000 | > 1000 | > 1000 | > 1000 | > 1000 | > 1000 | > 1000 |  | CCCN(CCC)C(=O)Cc1c(-c2ccc(Br)cc2)[nH]c2ccccc12 | 
> 1000 | > 1000 | > 1000 | > 1000 | > 1000 | 216 | > 1000 | > 1000 | > 1000 | > 1000 | > 1000 | > 1000 | > 1000 | > 1000 | > 1000 | > 1000 | > 1000 | > 1000 |  | CCCN(CCC)C(=O)Cc1c(-c2ccc(I)cc2)[nH]c2ccccc12 | 

Source: ChEMBL document CHEMBL1126834, “Chemistry, binding affinities, and behavioral properties of a new class of "antineophobic" mitochondrial DBI receptor complex (mDRC) ligands” (J Med Chem, 1993)
